# Calls of active or inactive are those of the source. The rule behind the calls is not given here.
# How the values were obtained:
# [1] = system: Mammalian orthoreovirus 1; assay: Antiviral activity against Reovirus1 infected in Vero cells assessed as inhibition of virus-induced cytopathic effect at 100 uM by MTS assay; assay type: functional, organism-based
# Summary of the method: (§1)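 Vero cell monolayers were infected with the virus in cell-based CPE assays. EC50 is the concentration giving 50% inhibition of virus-induced cytopathic effect, scored visually or by MTS formazan colorimetric cell-viability read-out. The highest concentration tested was 100 μM for most compounds and lower for a few.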
# [2] = system: HeLa; assay: Cytotoxicity against human HeLa cells assessed as decrease in cell viability upto 100 uM by MTS assay; assay type: functional, cell-based
# Summary of the method: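 Uninfected HeLa host cells were tested up to 100 μM. CC50 is the concentration causing a 50% drop in cell viability by colorimetric formazan-based MTS assay. Alternatively, MCC is the minimal concentration giving microscopically detectable alteration of normal cell morphology.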
# [3] = system: Human alphaherpesvirus 1; assay: Antiviral activity against HSV1 virus infected in HEL cells assessed as inhibition of virus-induced cytopathic effect at 100 uM by MTS assay; assay type: functional, organism-based
# [4] = system: MDCK; assay: Cytotoxicity against MDCK cells assessed as decrease in cell viability upto 100 uM by MTS assay; assay type: cell-based, Canis lupus familiaris; settings: dog
# [5] = system: Human alphaherpesvirus 2; assay: Antiviral activity against HSV2 virus infected in HEL cells assessed as inhibition of virus-induced cytopathic effect at 100 uM by MTS assay; assay type: functional, organism-based
# [6] = system: Respiratory syncytial virus; assay: Antiviral activity against respiratory syncytial virus infected in HeLa cells assessed as inhibition of virus-induced cytopathic effect at 100 uM by MTS assay; assay type: functional, organism-based
# Summary of the method: (§2)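 HeLa cells were infected with the virus, and compounds were tested up to 100 μM. EC50 is the concentration that halves virus-induced cytopathic effect, read by visual CPE scoring or by MTS formazan colorimetric viability measurement.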
# [7] = system: Coxsackievirus B4; assay: Antiviral activity against Coxsackievirus B4 infected in HeLa cells assessed as inhibition of virus-induced cytopathic effect at 100 uM by MTS assay; assay type: functional, organism-based; summary of the method: as §2
# [8] = system: Sindbis virus; assay: Antiviral activity against Sindbis virus infected in Vero cells assessed as inhibition of virus-induced cytopathic effect at 100 uM by MTS assay; assay type: functional, organism-based; summary of the method: as §1
# [9] = system: Felid alphaherpesvirus 1; assay: Antiviral activity against feline herpes virus infected in CRFK cells assessed as inhibition of virus-induced cytopathic effect at 100 uM by MTS assay; assay type: functional, organism-based
# [10] = system: HEL; assay: Cytotoxicity against HEL cells assessed as decrease in cell viability upto 100 uM by MTS assay; assay type: cell-based; settings: human
# [11] = Cytotoxicity against CRFK cells assessed as decrease in cell viability upto 100 uM by MTS assay; assay type: cell-based, Felis catus; settings: cat
# [12] = system: Coxsackievirus B4; assay: Antiviral activity against Coxsackievirus B4 infected in Vero cells assessed as inhibition of virus-induced cytopathic effect at 100 uM by MTS assay; assay type: functional, organism-based; summary of the method: as §1
# [13] = system: Feline coronavirus; assay: Antiviral activity against feline coronavirus infected in CRFK cells assessed as inhibition of virus-induced cytopathic effect at 100 uM by MTS assay; assay type: functional, organism-based
# [14] = system: Human respirovirus 3; assay: Antiviral activity against Parainfluenza 3 virus infected in Vero cells assessed as inhibition of virus-induced cytopathic effect at 100 uM by MTS assay; assay type: functional, organism-based; summary of the method: as §1
# [15] = system: Punta Toro virus; assay: Antiviral activity against Punta Toro virus infected in Vero cells assessed as inhibition of virus-induced cytopathic effect at 100 uM by MTS assay; assay type: functional, organism-based; summary of the method: as §1
SMILES,Activity [1],Activity [2],Activity [3],Activity [4],Activity [5],Activity [6],Activity [7],Activity [8],Activity [9],Activity [10],Activity [11],Activity [12],Activity [13],Activity [14],Activity [15]
Cc1cn(CN(CCOC(=O)C(C)(C)C)S(=O)(=O)c2ccccc2N)c(=O)[nH]c1=O,inactive,inactive,inactive,Not Active,inactive,inactive,inactive,inactive,inactive,Not Active,Not Active,inactive,inactive,inactive,inactive
Cc1cn(CN(CCOC(=O)C(C)(C)C)S(=O)(=O)c2ccc(N)cc2)c(=O)[nH]c1=O,inactive,inactive,inactive,Not Active,inactive,inactive,inactive,inactive,inactive,Not Active,Not Active,inactive,inactive,inactive,inactive
CC(C)(C)C(=O)OCCN(Cn1ccc(=O)[nH]c1=O)S(=O)(=O)c1ccccc1N,inactive,inactive,inactive,Not Active,inactive,inactive,inactive,inactive,inactive,Not Active,Not Active,inactive,inactive,inactive,inactive
Cc1cn(CN(CCO)S(=O)(=O)c2cccc(N)c2)c(=O)[nH]c1=O,inactive,inactive,inactive,Not Active,inactive,inactive,inactive,inactive,inactive,Not Active,Not Active,inactive,inactive,inactive,inactive
Cc1cn(CN(CCO)S(=O)(=O)c2ccc(N)cc2)c(=O)[nH]c1=O,inactive,inactive,inactive,Not Active,inactive,inactive,inactive,inactive,inactive,Not Active,Not Active,inactive,inactive,inactive,inactive
CC(C)(C)C(=O)OCCN(Cn1ccc(=O)[nH]c1=O)S(=O)(=O)c1cccc(N)c1,inactive,inactive,inactive,Not Active,inactive,inactive,inactive,inactive,inactive,Not Active,Not Active,inactive,inactive,inactive,inactive
CC(=O)Nc1ccc(S(=O)(=O)N(CCOC(=O)C(C)(C)C)Cn2cc(F)c(=O)[nH]c2=O)cc1,inactive,inactive,inactive,Not Active,inactive,inactive,inactive,inactive,inactive,Not Active,Not Active,inactive,inactive,inactive,inactive
Cc1cn(CN(CCOC(=O)C(C)(C)C)S(=O)(=O)c2cccc([N+](=O)[O-])c2)c(=O)[nH]c1=O,inactive,inactive,inactive,Not Active,inactive,inactive,inactive,inactive,inactive,Not Active,Not Active,inactive,inactive,inactive,inactive
CC(C)(C)C(=O)OCCN(Cn1ccc(=O)[nH]c1=O)S(=O)(=O)c1ccc(N)cc1,inactive,inactive,inactive,Not Active,inactive,inactive,inactive,inactive,inactive,Not Active,Not Active,inactive,inactive,inactive,inactive
CC(C)(C)C(=O)OCCN(Cn1ccc(=O)[nH]c1=O)S(=O)(=O)c1cccc([N+](=O)[O-])c1,inactive,inactive,inactive,Not Active,inactive,inactive,inactive,inactive,inactive,Not Active,Not Active,inactive,inactive,inactive,inactive
CC(C)(C)C(=O)OCCN(Cn1ccc(=O)[nH]c1=O)S(=O)(=O)c1ccccc1[N+](=O)[O-],inactive,inactive,inactive,Not Active,inactive,inactive,inactive,inactive,inactive,Not Active,Not Active,inactive,inactive,inactive,inactive
Cc1cn(CN(CCO)S(=O)(=O)c2ccccc2N)c(=O)[nH]c1=O,inactive,inactive,inactive,Not Active,inactive,inactive,inactive,inactive,inactive,Not Active,Not Active,inactive,inactive,inactive,inactive
CC(C)(C)C(=O)OCCN(Cn1cc(F)c(=O)[nH]c1=O)S(=O)(=O)c1ccccc1N,inactive,inactive,inactive,Not Active,inactive,inactive,inactive,inactive,inactive,Not Active,Not Active,inactive,inactive,inactive,inactive
CC(C)(C)C(=O)OCCN(Cn1cc(F)c(=O)[nH]c1=O)S(=O)(=O)c1ccc(N)cc1,inactive,inactive,inactive,Not Active,inactive,inactive,inactive,inactive,inactive,Not Active,Not Active,inactive,inactive,inactive,inactive
